Screening results from PubChem.
RGS4 pot: RGS4 potentiation or activation; HEK293 M3R/inducible RGS4, carbachol calcium flux Fluo4; hits give low values; B-score at 10 µM; actives 0.92% (n = 310,000); AID 463111;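 active = B-score of the integrated calcium signal more than 4 SD below the library mean, with starting fluorescence not abnormally high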;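 note: negative B-score means reduced calcium response which marks RGS4 activation or potentiation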
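Assay system: HEK293 FlpIn-TREx cells, stable M3R, doxycycline-inducible RGS4 / Probe or stimulus: carbachol, ECmax concentration / Times: overnight RGS4 induction, 30 min dye load 37 °C, 20 min compound RT / Signal: kinetic calcium fluorescence imaging with Fluo4-AM dye, 2 µM / Measure: Agonist-evoked peak-minus-minimum fluorescence over baseline, integrated ratio, B score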
MrgX1 ag: agonists of human MrgX1 receptor; Q96LB2; MrgX1-HEK293 cells, Fluo-4 calcium fluorescence, agonist mode; hits give high values; B-score at 10 µM; actives 0.44% (n = 310,000);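 active = calcium response B-score plate-corrected fluorescence ratio at least 3 library SD, with starting fluorescence B-score inside 5 SD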
Target sequence (Q96LB2 whole entry, looked up): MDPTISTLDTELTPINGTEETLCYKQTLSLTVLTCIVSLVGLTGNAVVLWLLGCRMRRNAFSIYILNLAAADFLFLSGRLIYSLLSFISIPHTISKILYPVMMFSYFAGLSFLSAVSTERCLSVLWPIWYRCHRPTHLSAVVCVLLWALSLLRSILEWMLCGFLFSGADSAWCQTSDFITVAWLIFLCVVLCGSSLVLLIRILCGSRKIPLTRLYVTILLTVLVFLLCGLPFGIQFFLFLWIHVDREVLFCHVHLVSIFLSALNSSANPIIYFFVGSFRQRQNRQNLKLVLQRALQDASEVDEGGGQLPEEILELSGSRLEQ
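Material – MrgX1-expressing HEK293 cells · Input – 15,000 cells seeded per well · Dosing – compound as first of three additions · Times – overnight seeding, then 1 h dark dye loading · Measured by – kinetic Fluo-4 NW fluorescence of intracellular calcium · Read-out – B-scored fluorescence response ratio · Benchmarks – positive and negative control wells on each plate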
MrgX1 antagonist: blocks BAM8-22 activation of human MrgX1 receptor; actives 1.3% (n = 310,000); Q96LB2; AID 588676; B-score at 10 µM; MRGX1-HEK293 calcium flux, Fluo-4, BAM8-22 antagonism; hits give low values;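 active = calcium-response B-score plate-corrected more than 3 library SD below zero, starting fluorescence within 5 deviations, no agonist response on first addition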;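 note: peak minus trough fluorescence over baseline after final BAM8-22 challenge near maximal dose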
RGS4 inh: inhibitors of human RGS4. P49798. HEK293 M3R/RGS4 inducible, Fluo-4 calcium flux; hits give high values; triggered by carbachol at its EC20. B-score at 10 µM. actives 0.45% (n = 310,000);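 active = B-score, a plate-corrected calcium signal, over three deviations above library mean, with baseline fluorescence within five deviations of library mean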;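 note: RGS4 expression induced by doxycycline in cells with stable M3 receptor; B-score is computed from the integrated fluorescence ratio over baseline after carbachol; higher B-score means a larger calcium signal and so more RGS4 inhibition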
Target sequence (P49798 whole entry, looked up): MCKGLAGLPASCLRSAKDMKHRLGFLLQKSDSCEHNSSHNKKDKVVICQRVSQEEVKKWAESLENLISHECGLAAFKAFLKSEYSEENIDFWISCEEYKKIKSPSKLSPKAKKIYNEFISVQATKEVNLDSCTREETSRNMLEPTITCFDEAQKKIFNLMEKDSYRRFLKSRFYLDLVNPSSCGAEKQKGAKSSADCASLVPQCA
MrgX1 PAM: human MrgX1 positive allosteric modulation, primary screen. Q96LB2. MrgX1-HEK293, Fluo-4 calcium flux, FDSS; hits give high values. B-score at 10 µM. actives 0.63% (n = 310,000). AID 588675;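 active = plate-corrected calcium response at least 3 library SD above typical, normal starting fluorescence, not activating the receptor alone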;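 note: compound read alongside a low EC10 to EC30 dose of BAM8-22 agonist; peak minus trough fluorescence over baseline measured at the second addition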
Each line names hits and unclear results; the compound was inactive in the other large screens. Shown are actives, neighbours in structure and some others; about 3.5% of the full set was active somewhere.

Cc1ncc(C[n+]2csc(CCOC(=O)CC34CC5CC(CC(C5)C3)C4)c2C)c(N)n1	none
CC(C)(C)C(=O)/C(=C\c1ccc([N+](=O)[O-])cc1)n1cncn1	MrgX1 ag 34, RGS4 inh 14
CC1OC(OC2C(OC3C(O[C@H]4CC[C@]5(C)C6C=C[C@]78OC[C@@]9(CC[C@@H](C)[C@H](C)C97)[C@H](O)C[C@@]8(C)[C@]6(C)CC[C@H]5C4(C)C)OC(C)C(O)C3O)OC(CO)C(O)C2O)C(O)C(O)C1O (stereo not given in full)	RGS4 pot -7.38 (no result: MrgX1 ag, MrgX1 antagonist, MrgX1 PAM)
Cc1cccc(N(C)S(=O)(=O)c2ccc3c(c2)C(C)(C)C(=O)N3C)c1	none
COc1ccc(OC)c(CC(=O)N2CCc3cc(OC)c(OC)cc3C2)c1	none
COc1ccc(-c2cc(C(=O)Nc3cc(S(=O)(=O)N4CCOCC4)ccc3N3CCOCC3)c3ccccc3n2)cc1	RGS4 pot -7
O=C(Nc1ccc(N2CCOCC2)cc1)c1ccc2nc(-c3ccco3)c(-c3ccco3)nc2c1	none
Cn1nc(-c2ccc(C(=O)NC3CCCCC3)cc2)c2ccccc2c1=O	MrgX1 PAM 9.5
Cc1cc2n(n1)C(c1ccccc1)CC(c1ccc(Br)cc1)=N2 (stereo not given)	MrgX1 PAM 15 (no result: RGS4 pot, RGS4 inh)
COc1cc(/C=C2\C(=N)N3N=C(S(C)(=O)=O)SC3=NC2=O)ccc1OC(=O)c1cccs1	MrgX1 PAM 8.24
COc1ccc(CN=Cc2[nH]c3ccc(Br)c(Cl)c3c2O)cc1	MrgX1 ag 37
CS(=O)(=O)N(CCc1ccccc1)CC(=O)Nc1ccc(OCc2ccccc2)cc1	none
COc1ccccc1NS(=O)(=O)c1cc(C(=O)NCC(c2ccco2)N2CCCCC2)ccc1C (stereo not given)	MrgX1 antagonist -5.4
CCN(CC)CCC(C)OC(c1ccccc1)c1ccccc1 (stereo not given)	RGS4 pot -8.7
COc1ccc(CC(=O)NC(C)c2nnc(SCC(=O)c3ccc(Br)cc3)n2C)cc1 (stereo not given)	MrgX1 antagonist -7.4
CCn1c(=NC(=O)c2ccc(S(=O)(=O)N(C)C)cc2)sc2cccc(OC)c21	RGS4 pot -7.2
O=C(O)c1ccccc1N/N=C/c1cc(Br)cc(Br)c1O	MrgX1 antagonist -6.4
CCCCn1c(=O)nc2n(-c3ccccc3)c3ccccc3cc-2c1=O	RGS4 pot -9.7
Cc1cc(/C=N/n2c(COc3ccccc3C)nc3ccccc3c2=O)c(O)c([N+](=O)[O-])c1	MrgX1 antagonist -6.5
CC(C)OC(=O)c1cc(NC(=S)Nc2ccc([N+](=O)[O-])cc2)cc(C(=O)OC(C)C)c1	MrgX1 antagonist -6.7
C=C(CC1([C@@H](NP(=O)(c2ccccc2)c2ccccc2)[C@H]2C[C@@H]2CCCC)CC1)c1ccccc1	MrgX1 antagonist -4.8
O=C1O/C(=C\c2ccccc2)c2ccccc21	none
C=C[C@@]1(C)CC(=O)[C@]2(O)[C@@]3(C)[C@@H](O)CCC(C)(C)[C@@H]3[C@H](O)[C@H](OC(C)=O)[C@@]2(C)O1	MrgX1 PAM 10
COc1ccccc1C(=O)OCC(=O)Nc1ccc(OC(F)F)cc1	none
CC(=O)c1cccc(NC(=S)N2CCN(S(=O)(=O)c3ccccc3)CC2)c1	none
CC(C)CN(C(=O)COC(=O)c1ccccn1)c1c(N)n(Cc2ccccc2)c(=O)[nH]c1=O	none
Cc1ccc(C(=O)OCC(=O)NC2CCCC2)cc1	none
O=[N+]([O-])c1ccccc1S(=O)(=O)Nc1nc2ccccc2s1	none
O=[N+]([O-])c1cccc(C2CC(c3ccccc3)=NN2c2ccccc2)c1 (stereo not given)	MrgX1 antagonist -7.6
CCOP(=O)(OCC)C(NC(=O)Nc1ccc(C)c(Cl)c1)c1ccccc1 (stereo not given)	MrgX1 antagonist -7.84
Cc1ccc(C(=O)C(c2ccccc2)N2Cc3ccccc3C2=N)cc1 (stereo not given)	RGS4 pot -8.08
COc1ccc(C)cc1S(=O)(=O)NC(C)c1cnn(-c2ccccn2)c1C (stereo not given)	none
c1ccc(COc2cccc(CN3CCc4ccccc4C3)c2)cc1	none
CCN(CC)CCOC(=O)c1ccc(NC(=O)c2ccc(Cl)c(S(=O)(=O)N3CCCCCC3)c2)cc1	MrgX1 antagonist -6.8
CC(C)CN1C(=O)c2ccc(C(=O)Nc3c[nH]c(=O)[nH]c3=O)cc2C1=O	none
Cc1cc(C)nc(/N=C(\N)Nc2cccc([N+](=O)[O-])c2)n1	MrgX1 ag 41
c1ccc(-c2ccccc2OCCCCN2CCCCCC2)cc1	RGS4 pot -7
CC(C)CNC(=O)c1cc(S(=O)(=O)N2CCOCC2)ccc1N1CCCC1	none
CN1CCC(=C(c2ccccc2)c2ccc(Br)cc2)CC1	RGS4 pot -7.7
O=C1S/C(=C\c2ccc(N3CCOCC3)o2)C(=O)N1Cc1c(F)cccc1Cl	MrgX1 ag 56
CCOC(=O)c1c(C)[nH]c(C(=O)N2CCCC(C(=O)c3cccc(OC)c3)C2)c1C (stereo not given)	none
COc1ccc(CCNC(=O)c2cc(-c3ccccc3)c(N3CCOCC3)s2)c(OC)c1OC	none
C=CCOc1ccc(/C=C2\SC(=S)N(C(C(=O)O)c3ccccc3)C2=O)cc1 (stereo not given)	RGS4 pot -9.3 (no result: MrgX1 ag, MrgX1 antagonist, MrgX1 PAM)
COc1ccc(-c2cn(-c3ccc(OC)cc3)c3[n+]2-c2ccccc2CC3)cc1	MrgX1 antagonist -7.91
CC(C)(C)S(=O)(=O)c1cnc(N2CCOCC2)nc1N	none
Cn1cccc1/C=N/n1c(-c2ccc(Cl)cc2Cl)n[nH]c1=S	MrgX1 ag 27
Cc1cccc(OC(=O)Cn2c(C(F)(F)F)nc3ccccc32)c1	none
Cc1ccccc1NC(=O)C1CCN(C(=O)N2CCOc3ccccc32)CC1	none
CN1CCN(CCC(=O)N2c3ccccc3Sc3ccc(C(F)(F)F)cc32)CC1	MrgX1 antagonist -8.2
COc1cccc(CN2CCN(Cc3cccn3-c3cccnc3)CC2CCO)c1 (stereo not given)	none
CCN(Cc1ccccc1)S(=O)(=O)c1ccc(C(=O)N(CCCN(C)C)c2nc3cc4c(cc3s2)OCO4)cc1	RGS4 pot -7.5
COC(=O)c1cc(NC(=O)c2c(F)c(F)c(F)c(F)c2F)cc(C(=O)OC)c1	none
CCc1ccc(NC(=O)C(C)Sc2nc(-c3ccco3)c(C#N)c(=O)[nH]2)cc1 (stereo not given)	none
COc1ccc(CN(C)CC(=O)Nc2ccccc2-c2ccccc2)c(OC)c1	none
CCC(Oc1ccccc1)C(=O)N(C)CC(=O)N(CC(C)C)c1c(N)n(CC(C)C)c(=O)[nH]c1=O (stereo not given)	none
CCCC(=O)C1=C(c2ccccc2)C(C#N)(C#N)C(C#N)=C1N	none
CCOC(=O)c1c(-c2ccco2)csc1NC(=O)COC(=O)c1cnc(C)cn1	none
COC(=O)CCCC1=CC2=C(c3ccccc3)C(=O)C(C)(OC(=O)C3CCCC3)C(=O)C2=CN1C1CC1 (stereo not given)	none
Cc1c(NS(=O)(=O)c2cccc(C(=O)NCc3ccc(Cl)cc3)c2)c(=O)n(-c2ccccc2)n1C	MrgX1 antagonist -5.97
O=C1Cc2ccccc2C(=O)N1c1cccc(Cl)c1	none
